Data as given in ChEMBL document CHEMBL1134691, “3-Phenyl-5-acyloxymethyl-2H,5H-furan-2-ones: synthesis and biological activity of a novel group of potential antifungal drugs” (2001).
In brackets after ≈: the same amount, converted by molar mass.

Legend:
Trichosporon beigelii [1] = test: Inhibition of Trichosporon beigelli 1188 for 24 hours in vitro.; assay type: functional; conditions: Trichosporon beigelii, 24 h; read-out: MIC
Procedure, shortened: (§1)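 Microdilution following NCCLS M27-A. Medium: RPMI 1640 with L-glutamine, 0.165 M MOPS, pH 7.0. Final inoculum 5 × 10^3 cfu/mL. Compounds dissolved in DMSO, final ≤2%, serially halved from 1000 to 0.24 µmol/L. Incubated at 35 °C and read at 24 and 48 h. MIC defined as 80% inhibition of control growth; run twice in duplicate.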

Nakaseomyces glabratus [2] = test: Inhibition of Candida glabrata 20/I growth for 48 hours in vitro.; assay type: functional; conditions: Nakaseomyces glabratus, 48 h; read-out: MIC
Procedure, shortened: (§2)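 NCCLS M27-A broth microdilution in RPMI 1640 with L-glutamine and 0.165 M MOPS, pH 7.0. Isolates kept on Sabouraud dextrose agar. Inoculum 5 × 10^3 cfu/mL final. Compounds were diluted in DMSO (≤2% final) and tested in 2-fold dilutions of 1000–0.24 µmol/L. Incubation at 35 °C, OD540 read at 24 and 48 h. MIC = 80% growth inhibition versus control; assays run twice in duplicate.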

Pichia kudriavzevii [3] = test: Inhibition of Candida krusei E28 growth for 48 hours in vitro.; assay type: functional; conditions: Pichia kudriavzevii, 48 h; read-out: MIC; procedure, shortened: as §2
[4] = Inhibition of Trichophyton mentagrophytes 445 growth for 120 hours in vitro.; assay type: functional, Arthroderma benhamiae; conditions: Trichophyton benhamiae, 120 h; read-out: MIC
Procedure, shortened: (§3)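 Dermatophyte grown in MOPS-buffered (0.165 M, pH 7.0) RPMI 1640 containing L-glutamine, in an M27-A microdilution format. Inoculum 5 × 10^3 cfu/mL final. Compounds from DMSO stocks (≤2% final), 2-fold dilutions 1000–0.24 µmol/L. Incubated at 35 °C, growth judged visually at 72 and 120 h. MIC endpoint is 80% inhibition relative to control; measured twice in duplicate.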

Candida tropicalis [5] = test: Inhibition of Candida tropicalis 156 growth for 48 hours in vitro.; assay type: functional; conditions: Candida tropicalis, 48 h; read-out: MIC; procedure, shortened: as §2
Clavispora lusitaniae [6] = test: Inhibition of Candida lusitaniae 2446/I growth for 48 hours in vitro.; assay type: functional; conditions: Clavispora lusitaniae, 48 h; read-out: MIC; procedure, shortened: as §2
Trichosporon beigelii [7] = test: Inhibition of Trichosporon beigelli 1188 for 48 hours in vitro.; assay type: functional; conditions: Trichosporon beigelii, 48 h; read-out: MIC; procedure, shortened: as §1
Candida albicans [8] = test: Inhibition of Candida albicans ATCC 44859 growth for 24 hours in vitro.; assay type: functional; conditions: Candida albicans, ATCC 44859, 24 h; read-out: MIC; procedure, shortened: as §2
Candida parapsilosis [9] = test: Inhibition of Candida parapsilosis ATCC 22019 growth for 24 hours in vitro.; assay type: functional; conditions: Lodderomyces parapsilosis, ATCC 22019, 24 h; read-out: MIC; procedure, shortened: as §2
Aspergillus fumigatus [10] = test: Inhibition of Aspergillus fumigatus 231 growth for 24 hours in vitro.; assay type: functional; conditions: Aspergillus fumigatus, 24 h; read-out: MIC
Procedure, shortened: (§4)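 Filamentous isolates tested by microdilution per NCCLS M27-A in RPMI 1640 plus L-glutamine, buffered with 0.165 M MOPS to pH 7.0. Final inoculum 5 × 10^3 cfu/mL. Compounds in DMSO (final ≤2%), 2-fold series over 1000–0.24 µmol/L. Plates held at 35 °C and read visually after 24 and 48 h. MIC taken as 80% inhibition of control growth; determined twice in duplicate.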

Lichtheimia corymbifera [11] = test: In vitro inhibition of Absidia corymbifera 272 growth for 24 hours.; assay type: functional; conditions: Lichtheimia corymbifera, 24 h; read-out: MIC; procedure, shortened: as §4
Candida albicans [12] = test: Inhibition of Candida albicans ATCC 90028 for 48 hours in vitro.; assay type: functional; conditions: Candida albicans, ATCC 90028, 48 h; read-out: MIC; procedure, shortened: as §2
Lichtheimia corymbifera [13] = test: In vitro inhibition of Absidia corymbifera 272 growth for 48 hours.; assay type: functional; conditions: Lichtheimia corymbifera, 48 h; read-out: MIC; procedure, shortened: as §4
Aspergillus fumigatus [14] = test: Inhibition of Aspergillus fumigatus 231 growth for 48 hours in vitro.; assay type: functional; conditions: Aspergillus fumigatus, 48 h; read-out: MIC; procedure, shortened: as §4
Clavispora lusitaniae [15] = test: Inhibition of Candida lusitaniae 2446/I growth for 24 hours in vitro.; assay type: functional; conditions: Clavispora lusitaniae, 24 h; read-out: MIC; procedure, shortened: as §2
[16] = Inhibition of Trichophyton mentagrophytes 445 growth for 72 hours in vitro.; assay type: functional, Arthroderma benhamiae; conditions: Trichophyton benhamiae, 72 h; read-out: MIC; procedure, shortened: as §3
Pichia kudriavzevii [17] = test: Inhibition of Candida krusei ATCC 6258 growth for 24 hours in vitro.; assay type: functional; conditions: Pichia kudriavzevii, ATCC 6258, 24 h; read-out: MIC; procedure, shortened: as §2
Candida parapsilosis [18] = test: Inhibition of Candida parapsilosis ATCC 22019 growth for 48 hours in vitro.; assay type: functional; conditions: Lodderomyces parapsilosis, ATCC 22019, 48 h; read-out: MIC; procedure, shortened: as §2
Pichia kudriavzevii [19] = test: Inhibition of Candida krusei E28 growth for 24 hours in vitro.; assay type: functional; conditions: Pichia kudriavzevii, 24 h; read-out: MIC; procedure, shortened: as §2
Candida tropicalis [20] = test: Inhibition of Candida tropicalis 156 growth for 24 hours in vitro.; assay type: functional; conditions: Candida tropicalis, 24 h; read-out: MIC; procedure, shortened: as §2
Pichia kudriavzevii [21] = test: Inhibition of Candida krusei ATCC 6258 growth for 48 hours in vitro.; assay type: functional; conditions: Pichia kudriavzevii, ATCC 6258, 48 h; read-out: MIC; procedure, shortened: as §2
Candida albicans [22] = test: Inhibition of Candida albicans ATCC 44859 growth for 48 hours in vitro.; assay type: functional; conditions: Candida albicans, ATCC 44859, 48 h; read-out: MIC; procedure, shortened: as §2
Candida albicans [23] = test: Inhibition of Candida albicans ATCC 90028 for 24 hours in vitro.; assay type: functional; conditions: Candida albicans, ATCC 90028, 24 h; read-out: MIC; procedure, shortened: as §2
Nakaseomyces glabratus [24] = test: Inhibition of Candida glabrata 20/I growth for 24 hours in vitro.; assay type: functional; conditions: Nakaseomyces glabratus, 24 h; read-out: MIC; procedure, shortened: as §2

MIC (Trichosporon beigelii [1])	MIC (Nakaseomyces glabratus [2])	MIC (Pichia kudriavzevii [3])	MIC [4]	MIC (Candida tropicalis [5])	MIC (Clavispora lusitaniae [6])	MIC (Trichosporon beigelii [7])	MIC (Candida albicans [8])	MIC (Candida parapsilosis [9])	MIC (Aspergillus fumigatus [10])	MIC (Lichtheimia corymbifera [11])	MIC (Candida albicans [12])	MIC (Lichtheimia corymbifera [13])	MIC (Aspergillus fumigatus [14])	MIC (Clavispora lusitaniae [15])	MIC [16]	MIC (Pichia kudriavzevii [17])	MIC (Candida parapsilosis [18])	MIC (Pichia kudriavzevii [19])	MIC (Candida tropicalis [20])	SMILES	also measured
> 125 µM	125 µM (≈ 44.8 µg/mL)	62.5 µM (≈ 22.4 µg/mL)	15.6 µM (≈ 5.61 µg/mL)	125 µM (≈ 44.8 µg/mL)	125 µM (≈ 44.8 µg/mL)	> 125 µM	1.95 µM (≈ 0.7 µg/mL)	62.5 µM (≈ 22.4 µg/mL)	31.2 µM (≈ 11.2 µg/mL)	31.2 µM (≈ 11.2 µg/mL)	62.5 µM (≈ 22.4 µg/mL)	62.5 µM (≈ 22.4 µg/mL)	125 µM (≈ 44.8 µg/mL)	62.5 µM (≈ 22.4 µg/mL)	7.81 µM (≈ 2.8 µg/mL)	31.2 µM (≈ 11.2 µg/mL)	> 125 µM	31.2 µM (≈ 11.2 µg/mL)	31.2 µM (≈ 11.2 µg/mL)	COc1ccc(C2=CC(COC(=O)c3ccc(Cl)cc3)OC2=O)cc1 (configuration not stated)	MIC (Pichia kudriavzevii [21]): 62.5 µM (≈ 22.4 µg/mL); MIC (Candida albicans [22]): 15.6 µM (≈ 5.61 µg/mL); MIC (Candida albicans [23]): 31.2 µM (≈ 11.2 µg/mL); MIC (Nakaseomyces glabratus [24]): 62.5 µM (≈ 22.4 µg/mL)
3.91 µM (≈ 1.59 µg/mL)	1.95 µM (≈ 0.795 µg/mL)	15.6 µM (≈ 6.37 µg/mL)	3.91 µM (≈ 1.59 µg/mL)	15.6 µM (≈ 6.37 µg/mL)	7.81 µM (≈ 3.18 µg/mL)	15.6 µM (≈ 6.37 µg/mL)	1.95 µM (≈ 0.795 µg/mL)	7.81 µM (≈ 3.18 µg/mL)	0.98 µM (≈ 0.399 µg/mL)	7.81 µM (≈ 3.18 µg/mL)	7.81 µM (≈ 3.18 µg/mL)	15.6 µM (≈ 6.37 µg/mL)	3.91 µM (≈ 1.59 µg/mL)	3.91 µM (≈ 1.59 µg/mL)	1.95 µM (≈ 0.795 µg/mL)	7.81 µM (≈ 3.18 µg/mL)	15.6 µM (≈ 6.37 µg/mL)	7.81 µM (≈ 3.18 µg/mL)	7.81 µM (≈ 3.18 µg/mL)	O=C1OC(COC(=O)c2ccc(Cl)cc2)C=C1c1ccc(Br)cc1 (configuration not stated)	MIC (Pichia kudriavzevii [21]): 15.6 µM (≈ 6.37 µg/mL); MIC (Candida albicans [22]): 3.91 µM (≈ 1.59 µg/mL); MIC (Candida albicans [23]): 3.91 µM (≈ 1.59 µg/mL); MIC (Nakaseomyces glabratus [24]): 1.95 µM (≈ 0.795 µg/mL)
3.91 µM (≈ 1.22 µg/mL)	1.95 µM (≈ 0.607 µg/mL)	7.81 µM (≈ 2.43 µg/mL)	1.95 µM (≈ 0.607 µg/mL)	15.6 µM (≈ 4.86 µg/mL)	3.91 µM (≈ 1.22 µg/mL)	7.81 µM (≈ 2.43 µg/mL)	< 0.98 µM	7.81 µM (≈ 2.43 µg/mL)	0.98 µM (≈ 0.305 µg/mL)	7.81 µM (≈ 2.43 µg/mL)	3.91 µM (≈ 1.22 µg/mL)	15.6 µM (≈ 4.86 µg/mL)	3.91 µM (≈ 1.22 µg/mL)	1.95 µM (≈ 0.607 µg/mL)	1.95 µM (≈ 0.607 µg/mL)	3.91 µM (≈ 1.22 µg/mL)	7.81 µM (≈ 2.43 µg/mL)	3.91 µM (≈ 1.22 µg/mL)	7.81 µM (≈ 2.43 µg/mL)	CC(=O)OCC1C=C(c2ccc(Br)cc2)C(=O)O1 (configuration not stated)	MIC (Pichia kudriavzevii [21]): 7.81 µM (≈ 2.43 µg/mL); MIC (Candida albicans [22]): 1.95 µM (≈ 0.607 µg/mL); MIC (Candida albicans [23]): 1.95 µM (≈ 0.607 µg/mL); MIC (Nakaseomyces glabratus [24]): 0.98 µM (≈ 0.305 µg/mL)
